Series [1] in a line: Stability in phosphate buffer assessed as half life of camptothecin formation at 5 mg at pH 7.4 by HPLC. Type of series: physicochemical. The following applies: in vitro. Put shortly: (§1)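 Prodrug (5 mg) in 2 mL 100 mM sodium phosphate buffer on shaker at 37 °C, in triplicate. Aliquots taken at set times, dried, reconstituted in methanol, and analysed by HPLC with fluorescence detection. CPT appearance fit to first-order kinetics, Ct versus C∞; half-life derived from the rate constant.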

Series [2] in a line: Stability in phosphate buffer assessed as half life of camptothecin formation at 5 mg at pH 7 by HPLC. Type of series: physicochemical. The procedure, abridged: as §1
Series [3] in a line: Stability in phosphate buffer assessed as half life of camptothecin formation at 5 mg at pH 6.6 by HPLC. The following applies: in vitro. Type of series: physicochemical. The procedure, abridged: as §1
In series [4] the test system is A549. The series can be described thus: Cytotoxicity against human A549 cells after 48 hrs by MTT method. Type of series: functional, cell-based. As to conditions: A549, 48 h. Put shortly:
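A549 cells grown in DMEM/F-12 with 10% FBS, 37 °C, 5% CO2; seeded 10,000 cells/well, attached 24 h, then exposed in triplicate to 30 dilutions for 48 h. Washed with PBS, MTT added 5 h at 37 °C in dark, crystals dissolved in SDS/DMF:water, absorbance 570 nm (reference 690 nm). Viability relative to drug-free controls; IC50 from variable-slope sigmoidal fit.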
In general terms: Formazan colour is commonly taken as a measure of viable cells.

A short description of series [5]: Stability in phosphate buffer assessed as half life of prodrug hydrolysis at 5 mg at pH 7.4 by HPLC. Type of series: physicochemical. The following applies: in vitro. The procedure, abridged:
(§2)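 In 100 mM sodium phosphate buffer, 5 mg prodrug per 2 mL, shaken at 37 °C, triplicate runs. Timed aliquots dried, taken up in methanol, and quantified by HPLC with fluorescence detection. Prodrug loss fit to first-order decay, Ct versus C0; half-life obtained from the rate constant.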

Series [6] can be described thus: Stability in phosphate buffer assessed as half life of prodrug hydrolysis at 5 mg at pH 7 by HPLC. Type of series: physicochemical. The procedure, abridged: as §2
Series [7] is described as follows: Stability in phosphate buffer assessed as half life of prodrug hydrolysis at 5 mg at pH 6.6 by HPLC. As to conditions: in vitro. Type of series: physicochemical. Put shortly: as §2

Results on five compounds are retold here after ChEMBL document CHEMBL1154765, “A series of alpha-amino acid ester prodrugs of camptothecin: in vitro hydrolysis and A549 human lung carcinoma cell cytotoxicity” (J Med Chem, 2010).

As a reminder, the IC50 is the concentration that gives 50% inhibition. A lower IC50 goes with greater potency in that assay.

On to `CC[C@@]1(OC(=O)[C@@H](C)N)C(=O)OCc2c1cc1n(c2=O)Cc2cc3ccccc3nc2-1`, for which the t1/2 in series [1] came out at 15.47 h; in series [2], 16.3 h; in series [3] it was 21.31 h; in series [5], 2.496 h; in series [6] it was 2.828 h; in series [7] it was 4.336 h. The compound also showed an IC50 in series [4] of 120 nM.

In the case of `CCC[C@@H](N)C(=O)O[C@]1(CC)C(=O)OCc2c1cc1n(c2=O)Cc2cc3ccccc3nc2-1`, the t1/2 was determined as 32.31 h in series [1]; 36.7 h in series [2]; 38.26 h in series [3]; 2.926 h in series [5]; 4.119 h in series [6]; 4.652 h in series [7]. Further, in series [4], the IC50 turned out to be 5.2 nM.

Consider `CC[C@@]1(OC(=O)CN)C(=O)OCc2c1cc1n(c2=O)Cc2cc3ccccc3nc2-1`, for which the t1/2 in series [1] worked out at 10.79 h; in series [2], 11.26 h; in series [3], 11.54 h; in series [5], 1.774 h; in series [6], 1.802 h; in series [7], 2.564 h. The compound also gave a half-inhibitory concentration (IC50) in series [4] of 12.2 nM.

Turning to `CC[C@@H](N)C(=O)O[C@]1(CC)C(=O)OCc2c1cc1n(c2=O)Cc2cc3ccccc3nc2-1`, the t1/2 is 25.34 h in series [1]; 26.27 h in series [2]; 28.25 h in series [3]; 2.934 h in series [5]; 3.197 h in series [6]; 4.68 h in series [7]. This compound yielded an IC50 in series [4] of 4.1 nM.

In turn, `CC[C@@]1(O)C(=O)OCc2c1cc1n(c2=O)Cc2cc3ccccc3nc2-1` [CAMPTOTHECIN] showed an IC50 in series [4] of 5.38 nM.
